# Reference: ChEMBL document CHEMBL1148104, “New sugar-mimic alkaloids from the pods of Angylocalyx pynaertii” (J Nat Prod, 2002)
# Columns and labels:
# [1] = target: Lysosomal alpha-glucosidase (Rattus norvegicus) (UniProt Q6P7A9); assay: Inhibition of rat intestinal maltase assessed as glucose release at 1000 uM by Glucose B-test
# In short: (§1)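 Enzyme source was brush border membranes prepared from rat small intestine. Maltase, sucrase and isomaltase activities were read with the matching disaccharide substrate at each enzyme's optimum pH, and liberated D-glucose was quantified colorimetrically by Glucose B-test.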
# [2] = target: Alpha-galactosidase (Coffea arabica) (UniProt Q42656); assay: Inhibition of coffee bean alpha-galactosidase assessed as p-nitrophenol release at 1000 uM by spectrophotometrically
# In short: (§2)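 Assayed with the appropriate p-nitrophenyl glycoside substrate at each enzyme's optimum pH.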
# [3] = target: T1, Beta-galactosidase (Bos taurus, UniProt Q58D55); assay: Inhibition of bovine liver beta-galactosidase assessed as p-nitrophenol release by spectrophotometrically; in short: as §2
# T1 sequence (Q58D55 whole entry): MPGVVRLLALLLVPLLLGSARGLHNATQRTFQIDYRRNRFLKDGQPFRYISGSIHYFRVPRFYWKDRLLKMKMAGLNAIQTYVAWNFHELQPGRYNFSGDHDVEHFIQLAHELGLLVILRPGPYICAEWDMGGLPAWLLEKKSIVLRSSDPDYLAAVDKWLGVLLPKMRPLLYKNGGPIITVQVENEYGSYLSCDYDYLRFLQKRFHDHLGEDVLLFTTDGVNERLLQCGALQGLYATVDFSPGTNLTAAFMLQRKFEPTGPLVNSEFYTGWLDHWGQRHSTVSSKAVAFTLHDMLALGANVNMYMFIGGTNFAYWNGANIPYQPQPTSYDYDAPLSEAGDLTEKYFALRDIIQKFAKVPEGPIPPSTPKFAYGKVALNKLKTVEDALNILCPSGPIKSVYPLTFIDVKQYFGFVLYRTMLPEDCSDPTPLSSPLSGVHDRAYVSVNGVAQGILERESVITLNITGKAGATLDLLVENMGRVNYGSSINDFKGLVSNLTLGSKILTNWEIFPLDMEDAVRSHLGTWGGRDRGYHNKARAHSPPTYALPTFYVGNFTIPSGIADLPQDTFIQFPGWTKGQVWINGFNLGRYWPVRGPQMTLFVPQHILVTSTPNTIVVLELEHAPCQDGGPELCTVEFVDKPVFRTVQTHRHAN
# [4] = target: T2, Tissue alpha-L-fucosidase (Bos taurus) (UniProt Q2KIM0); assay: Inhibition of bovine epididymis alpha-L-fucosidase assessed as p-nitrophenol release at 1000 uM by spectrophotometrically; in short: as §2
# T2 sequence (whole entry): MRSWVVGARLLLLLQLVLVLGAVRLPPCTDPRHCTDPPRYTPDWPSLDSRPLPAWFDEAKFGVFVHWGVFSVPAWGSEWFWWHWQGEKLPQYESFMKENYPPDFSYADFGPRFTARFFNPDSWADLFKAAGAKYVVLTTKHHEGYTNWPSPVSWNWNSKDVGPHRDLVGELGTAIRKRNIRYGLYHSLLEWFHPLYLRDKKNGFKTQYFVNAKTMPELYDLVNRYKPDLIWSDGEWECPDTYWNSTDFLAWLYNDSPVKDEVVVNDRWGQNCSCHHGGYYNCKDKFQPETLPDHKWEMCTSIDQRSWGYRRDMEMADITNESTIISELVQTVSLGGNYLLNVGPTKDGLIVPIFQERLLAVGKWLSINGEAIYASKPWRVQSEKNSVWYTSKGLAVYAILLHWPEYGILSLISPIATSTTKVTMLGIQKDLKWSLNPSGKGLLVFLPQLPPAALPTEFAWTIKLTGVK
# [5] = target: T3, Beta-mannosidase (Rattus norvegicus, UniProt Q4FZV0); assay: Inhibition of rat epididymis beta-mannosidase assessed as p-nitrophenol release by spectrophotometrically
# T3 sequence (Q4FZV0 whole entry): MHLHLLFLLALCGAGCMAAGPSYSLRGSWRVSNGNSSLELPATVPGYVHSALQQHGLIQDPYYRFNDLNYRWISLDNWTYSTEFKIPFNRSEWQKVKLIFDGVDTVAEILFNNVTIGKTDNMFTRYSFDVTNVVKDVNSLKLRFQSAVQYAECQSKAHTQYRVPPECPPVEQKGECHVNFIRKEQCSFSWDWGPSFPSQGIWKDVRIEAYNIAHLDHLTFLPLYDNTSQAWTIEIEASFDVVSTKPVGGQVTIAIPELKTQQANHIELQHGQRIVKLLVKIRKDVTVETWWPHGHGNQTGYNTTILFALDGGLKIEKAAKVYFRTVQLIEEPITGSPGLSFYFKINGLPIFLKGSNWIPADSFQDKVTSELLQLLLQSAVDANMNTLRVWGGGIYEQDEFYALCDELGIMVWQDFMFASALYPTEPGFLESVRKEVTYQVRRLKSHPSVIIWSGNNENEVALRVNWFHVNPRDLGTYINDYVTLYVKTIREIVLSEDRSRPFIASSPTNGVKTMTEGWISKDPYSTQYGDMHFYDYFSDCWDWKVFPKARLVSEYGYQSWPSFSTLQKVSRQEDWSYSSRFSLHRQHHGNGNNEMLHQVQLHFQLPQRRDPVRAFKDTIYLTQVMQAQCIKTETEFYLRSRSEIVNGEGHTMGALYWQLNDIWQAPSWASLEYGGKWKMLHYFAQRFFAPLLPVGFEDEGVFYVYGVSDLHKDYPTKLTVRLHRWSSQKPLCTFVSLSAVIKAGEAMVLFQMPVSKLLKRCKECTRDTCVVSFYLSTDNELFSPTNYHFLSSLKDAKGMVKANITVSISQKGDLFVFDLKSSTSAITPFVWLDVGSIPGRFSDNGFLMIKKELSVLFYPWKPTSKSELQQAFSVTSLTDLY
# [6] = Inhibition of rice alpha-glucosidase assessed as glucose release by Glucose B-test; design: species or system Oryza sativa
# In short: (§3)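 Disaccharide substrate suited to each enzyme, at that enzyme's optimum pH. Released D-glucose was measured colorimetrically with the Glucose B-test.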
# [7] = Inhibition of yeast alpha-glucosidase assessed as p-nitrophenol release by spectrophotometrically; design: species or system Saccharomyces cerevisiae; in short: as §2
# [8] = organism: Rattus norvegicus; assay: Inhibition of rat epididymis alpha-mannosidase assessed as p-nitrophenol release at 1000 uM by spectrophotometrically
# [9] = Inhibition of Aspergillus niger amyloglucosidase assessed as glucose release by Glucose B-test; in short: as §3
# [10] = target: T4, Tissue alpha-L-fucosidase (Bos taurus, UniProt Q2KIM0); assay: Inhibition of bovine epididymis alpha-L-fucosidase assessed as p-nitrophenol release by spectrophotometrically; in short: as §2
# T4 sequence (Q2KIM0 whole entry): T2 sequence (whole entry)
# [11] = target: Sucrase-isomaltase, intestinal (Rattus norvegicus) (UniProt P23739); assay: Inhibition of rat intestinal isomaltase assessed as glucose release at 1000 uM by Glucose B-test; in short: as §1
# [12] = test system: Oryza sativa; assay: Inhibition of rice alpha-glucosidase assessed as glucose release at 1000 uM by Glucose B-test; in short: as §3
# [13] = target: Sucrase-isomaltase, intestinal (Rattus norvegicus) (UniProt P23739); assay: Inhibition of rat intestinal sucrase assessed as glucose release at 1000 uM by Glucose B-test; in short: as §1
# [14] = target: Alpha-glucosidase MAL62 (Saccharomyces cerevisiae, UniProt P07265); assay: Inhibition of yeast maltase alpha-glucosidase assessed as glucose release by Glucose B-test
# [15] = Inhibition of yeast isomaltase alpha-glucosidase assessed as glucose release by Glucose B-test
# [16] = target: T5, Uncharacterized protein (Sus scrofa) (UniProt I3LIR5); assay: Inhibition of pig kidney trehalase assessed as p-nitrophenol release at 1000 uM by spectrophotometrically
# T5 sequence (whole entry): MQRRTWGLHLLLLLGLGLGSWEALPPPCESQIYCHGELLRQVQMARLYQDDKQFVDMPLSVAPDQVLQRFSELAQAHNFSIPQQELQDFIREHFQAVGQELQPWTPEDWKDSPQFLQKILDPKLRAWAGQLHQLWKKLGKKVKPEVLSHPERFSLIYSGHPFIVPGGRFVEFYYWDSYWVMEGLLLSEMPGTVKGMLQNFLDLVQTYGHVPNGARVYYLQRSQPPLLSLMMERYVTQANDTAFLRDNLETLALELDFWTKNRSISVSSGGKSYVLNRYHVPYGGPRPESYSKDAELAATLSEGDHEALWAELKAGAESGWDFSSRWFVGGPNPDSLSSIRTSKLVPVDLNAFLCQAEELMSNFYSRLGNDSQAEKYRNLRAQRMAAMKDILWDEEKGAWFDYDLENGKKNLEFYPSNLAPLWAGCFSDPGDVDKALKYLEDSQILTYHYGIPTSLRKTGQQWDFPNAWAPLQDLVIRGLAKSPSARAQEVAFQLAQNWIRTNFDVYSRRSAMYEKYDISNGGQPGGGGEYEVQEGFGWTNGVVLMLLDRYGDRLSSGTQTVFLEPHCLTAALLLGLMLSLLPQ
# [17] = target: T6, Uncharacterized protein (Sus scrofa, UniProt I3LIR5); assay: Inhibition of pig kidney trehalase assessed as p-nitrophenol release by spectrophotometrically
# T6 sequence (I3LIR5 whole entry): T5 sequence (whole entry)
# [18] = test system: Saccharomyces cerevisiae; assay: Inhibition of yeast alpha-glucosidase assessed as p-nitrophenol release at 1000 uM by spectrophotometrically; in short: as §2
# [19] = target: T7, Beta-galactosidase (Bos taurus) (UniProt Q58D55); assay: Inhibition of bovine liver beta-galactosidase assessed as p-nitrophenol release at 1000 uM by spectrophotometrically; in short: as §2
# T7 sequence (whole entry): T1 sequence (Q58D55 whole entry)
# [20] = target: T8, Beta-mannosidase (Rattus norvegicus) (UniProt Q4FZV0); assay: Inhibition of rat epididymis beta-mannosidase assessed as p-nitrophenol release at 1000 uM by spectrophotometrically
# T8 sequence (whole entry): T3 sequence (Q4FZV0 whole entry)
# [21] = test system: Aspergillus niger; assay: Inhibition of Aspergillus niger amyloglucosidase assessed as glucose release at 1000 uM by Glucose B-test; in short: as §3
# [22] = target: Alpha-glucosidase MAL62 (Saccharomyces cerevisiae) (UniProt P07265); assay: Inhibition of yeast maltase alpha-glucosidase assessed as glucose release at 1000 uM by Glucose B-test
# [23] = test system: Saccharomyces cerevisiae; assay: Inhibition of yeast isomaltase alpha-glucosidase assessed as glucose release at 1000 uM by Glucose B-test
# Sequence of Alpha-galactosidase (Coffea arabica) (Q42656 16-378 limits assumed): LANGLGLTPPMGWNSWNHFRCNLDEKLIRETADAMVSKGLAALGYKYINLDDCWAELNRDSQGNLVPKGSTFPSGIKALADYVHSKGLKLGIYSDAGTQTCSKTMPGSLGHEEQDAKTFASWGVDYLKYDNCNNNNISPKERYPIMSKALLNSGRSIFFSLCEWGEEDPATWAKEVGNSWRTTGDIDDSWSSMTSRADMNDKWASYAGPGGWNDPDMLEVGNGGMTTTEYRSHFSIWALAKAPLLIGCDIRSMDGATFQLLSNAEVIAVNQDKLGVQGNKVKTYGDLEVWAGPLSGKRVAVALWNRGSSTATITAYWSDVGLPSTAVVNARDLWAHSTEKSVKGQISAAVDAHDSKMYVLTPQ
# Sequence of Lysosomal alpha-glucosidase (Rattus norvegicus) (Q6P7A9 whole entry): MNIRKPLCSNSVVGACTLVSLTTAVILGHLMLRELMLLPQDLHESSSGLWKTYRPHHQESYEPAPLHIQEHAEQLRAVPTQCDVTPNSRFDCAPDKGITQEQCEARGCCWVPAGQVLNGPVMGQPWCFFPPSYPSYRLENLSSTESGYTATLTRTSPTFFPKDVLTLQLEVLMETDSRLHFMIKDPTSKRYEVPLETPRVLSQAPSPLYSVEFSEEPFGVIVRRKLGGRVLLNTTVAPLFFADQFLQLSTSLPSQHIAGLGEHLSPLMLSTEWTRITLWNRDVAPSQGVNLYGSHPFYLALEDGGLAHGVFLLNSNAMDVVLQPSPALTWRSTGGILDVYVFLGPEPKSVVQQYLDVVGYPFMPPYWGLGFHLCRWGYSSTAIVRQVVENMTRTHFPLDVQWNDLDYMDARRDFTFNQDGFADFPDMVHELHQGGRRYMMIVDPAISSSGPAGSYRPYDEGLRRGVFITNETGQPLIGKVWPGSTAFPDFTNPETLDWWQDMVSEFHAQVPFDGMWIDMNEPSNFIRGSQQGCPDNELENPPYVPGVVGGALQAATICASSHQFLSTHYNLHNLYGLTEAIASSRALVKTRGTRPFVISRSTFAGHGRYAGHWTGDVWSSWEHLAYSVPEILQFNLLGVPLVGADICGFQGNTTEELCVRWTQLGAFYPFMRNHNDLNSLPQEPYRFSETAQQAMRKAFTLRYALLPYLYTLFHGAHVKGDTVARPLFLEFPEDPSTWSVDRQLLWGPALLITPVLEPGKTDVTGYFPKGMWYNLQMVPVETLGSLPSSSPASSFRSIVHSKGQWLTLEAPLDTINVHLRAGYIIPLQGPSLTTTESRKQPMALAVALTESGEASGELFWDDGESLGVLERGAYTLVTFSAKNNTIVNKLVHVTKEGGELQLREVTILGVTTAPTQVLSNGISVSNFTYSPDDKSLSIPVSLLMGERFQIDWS
# Sequence of Sucrase-isomaltase, intestinal (Rattus norvegicus) (P23739 1-1013 limits assumed): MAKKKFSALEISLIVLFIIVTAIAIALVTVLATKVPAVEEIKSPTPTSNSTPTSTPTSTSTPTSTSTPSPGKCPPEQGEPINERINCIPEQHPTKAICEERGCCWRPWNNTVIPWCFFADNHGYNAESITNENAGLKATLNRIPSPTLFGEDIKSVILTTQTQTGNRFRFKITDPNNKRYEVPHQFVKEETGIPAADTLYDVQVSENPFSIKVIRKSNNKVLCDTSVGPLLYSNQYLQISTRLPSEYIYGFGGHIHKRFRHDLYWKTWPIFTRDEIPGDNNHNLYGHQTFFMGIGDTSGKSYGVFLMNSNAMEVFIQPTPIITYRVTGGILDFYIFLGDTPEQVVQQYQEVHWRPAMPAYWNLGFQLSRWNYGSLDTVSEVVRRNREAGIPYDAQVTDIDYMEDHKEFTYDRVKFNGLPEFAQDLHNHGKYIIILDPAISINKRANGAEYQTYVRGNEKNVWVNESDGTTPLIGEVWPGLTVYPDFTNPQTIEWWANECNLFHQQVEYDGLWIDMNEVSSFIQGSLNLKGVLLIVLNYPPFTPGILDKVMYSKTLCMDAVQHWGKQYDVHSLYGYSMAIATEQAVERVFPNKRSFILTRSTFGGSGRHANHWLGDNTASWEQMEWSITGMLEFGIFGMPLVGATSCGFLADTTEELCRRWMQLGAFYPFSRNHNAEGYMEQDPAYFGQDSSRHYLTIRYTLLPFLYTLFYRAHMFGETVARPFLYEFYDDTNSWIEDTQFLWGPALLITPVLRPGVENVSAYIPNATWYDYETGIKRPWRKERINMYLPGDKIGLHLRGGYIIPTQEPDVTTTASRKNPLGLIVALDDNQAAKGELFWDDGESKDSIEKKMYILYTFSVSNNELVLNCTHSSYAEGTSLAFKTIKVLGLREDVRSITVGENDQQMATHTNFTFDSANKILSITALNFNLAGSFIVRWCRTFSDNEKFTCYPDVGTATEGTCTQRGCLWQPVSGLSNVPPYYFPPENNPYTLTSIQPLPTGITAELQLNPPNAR
# Sequence of Sucrase-isomaltase, intestinal (Rattus norvegicus) (P23739 1014-1841 limits assumed): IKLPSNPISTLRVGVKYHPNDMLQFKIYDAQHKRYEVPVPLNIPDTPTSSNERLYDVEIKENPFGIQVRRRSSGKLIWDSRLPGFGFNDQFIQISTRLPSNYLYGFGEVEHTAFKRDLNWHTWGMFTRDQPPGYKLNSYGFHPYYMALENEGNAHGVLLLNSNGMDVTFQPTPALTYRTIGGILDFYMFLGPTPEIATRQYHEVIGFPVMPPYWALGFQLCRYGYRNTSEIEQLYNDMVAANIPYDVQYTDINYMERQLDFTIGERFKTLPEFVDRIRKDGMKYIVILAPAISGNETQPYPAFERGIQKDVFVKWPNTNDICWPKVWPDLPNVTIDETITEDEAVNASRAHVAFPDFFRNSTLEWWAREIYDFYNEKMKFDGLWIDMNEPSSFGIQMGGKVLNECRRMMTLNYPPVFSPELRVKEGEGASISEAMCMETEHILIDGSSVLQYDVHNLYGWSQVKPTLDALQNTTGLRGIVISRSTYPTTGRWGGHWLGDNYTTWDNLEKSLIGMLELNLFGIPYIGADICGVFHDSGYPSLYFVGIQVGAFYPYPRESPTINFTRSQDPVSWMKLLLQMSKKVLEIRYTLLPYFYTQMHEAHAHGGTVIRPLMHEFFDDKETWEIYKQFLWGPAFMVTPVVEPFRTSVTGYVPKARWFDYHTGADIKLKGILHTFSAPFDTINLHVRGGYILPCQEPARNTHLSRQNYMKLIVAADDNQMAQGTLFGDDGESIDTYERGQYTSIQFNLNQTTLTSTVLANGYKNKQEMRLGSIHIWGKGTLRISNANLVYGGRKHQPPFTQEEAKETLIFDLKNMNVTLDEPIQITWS
# Sequence of Alpha-glucosidase MAL62 (P07265 whole entry): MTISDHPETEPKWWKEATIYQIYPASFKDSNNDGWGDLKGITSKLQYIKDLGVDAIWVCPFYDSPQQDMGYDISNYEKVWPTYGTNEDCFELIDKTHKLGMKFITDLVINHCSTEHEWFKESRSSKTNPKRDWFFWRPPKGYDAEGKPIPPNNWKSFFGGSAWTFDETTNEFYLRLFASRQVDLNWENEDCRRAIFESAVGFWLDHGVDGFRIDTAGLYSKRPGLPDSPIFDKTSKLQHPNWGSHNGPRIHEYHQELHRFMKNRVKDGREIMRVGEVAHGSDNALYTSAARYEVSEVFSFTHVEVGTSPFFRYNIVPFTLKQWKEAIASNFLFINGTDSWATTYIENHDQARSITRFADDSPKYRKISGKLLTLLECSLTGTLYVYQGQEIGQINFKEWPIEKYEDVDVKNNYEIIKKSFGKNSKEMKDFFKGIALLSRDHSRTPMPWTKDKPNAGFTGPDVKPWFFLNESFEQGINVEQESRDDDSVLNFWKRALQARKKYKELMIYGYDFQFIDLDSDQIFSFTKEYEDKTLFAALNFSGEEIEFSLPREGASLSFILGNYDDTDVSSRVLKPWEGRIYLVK
# Sequence of Alpha-glucosidase MAL62 (Saccharomyces cerevisiae) (P07265 whole entry): as above
smiles,measurement,setting,value
OC[C@H]1NC[C@H](O)[C@@H]1O [IMINORIBITOL],inhibition,[1],< 50%
same,inhibition,[2],< 50%
same,IC50,[3],380 µM
same,inhibition,[4],< 50%
same,IC50,[5],18 µM
same,IC50,[6],1000 µM
same,IC50,[7],230 µM
same,inhibition,[8],< 50%
same,IC50,[9],1000 µM
C[C@@H]1N[C@H](CO)[C@@H](O)[C@H](O)[C@@H]1O,Ki,[10],0.0053 µM
C[C@H]1N[C@H](CO)[C@@H](O)[C@@H]1O,inhibition,[1],< 50%
same,inhibition,[2],< 50%
same,inhibition,[11],< 50%
same,IC50,[10],150 µM
same,IC50,[3],30 µM
same,inhibition,[12],< 50%
same,IC50,[5],93 µM
same,inhibition,[13],< 50%
same,IC50,[7],270 µM
same,inhibition,[8],< 50%
same,IC50,[9],160 µM
OCCN1[C@H](CO)[C@@H](O)[C@H](O)[C@H]1CO,IC50,[14],260 µM
same,IC50,[15],240 µM
same,inhibition,[16],< 50%
C[C@H]1O[C@H](OC[C@H]2NC[C@@H](O)[C@@H](O)[C@@H]2O)[C@@H](O)[C@@H](O)[C@@H]1O,Ki,[10],0.06 µM
OC[C@H]1NC[C@H](O)[C@@H](O)[C@@H]1O [DUVOGLUSTAT],IC50,[14],110 µM
same,IC50,[17],41 µM
same,IC50,[15],42 µM
OC[C@H]1NC[C@@H](O[C@@H]2O[C@H](CO)[C@@H](O)[C@H](O)[C@H]2O)[C@@H]1O,inhibition,[1],< 50%
same,inhibition,[2],< 50%
same,inhibition,[18],< 50%
same,inhibition,[11],< 50%
same,inhibition,[4],< 50%
same,inhibition,[19],< 50%
same,inhibition,[12],< 50%
same,inhibition,[20],< 50%
same,inhibition,[13],< 50%
same,inhibition,[21],< 50%
same,inhibition,[8],< 50%
OCCN1C[C@H](O)[C@@H](O)[C@H](O)[C@H]1CO [MIGLITOL],IC50,[17],700 µM
same,inhibition,[22],< 50%
same,inhibition,[23],< 50%
C[C@H]1N[C@@H](CO)[C@H](O)[C@H]1O,inhibition,[1],< 50%
same,inhibition,[2],< 50%
same,inhibition,[11],< 50%
same,IC50,[10],1 µM
same,Ki,[10],0.49 µM
same,IC50,[3],420 µM
same,inhibition,[12],< 50%
same,inhibition,[20],< 50%
same,inhibition,[13],< 50%
same,IC50,[7],570 µM
same,inhibition,[8],< 50%
same,IC50,[9],510 µM
OC[C@H]1N[C@H](CO)[C@@H](O)[C@@H]1O,IC50,[14],2 µM
OC[C@H]1O[C@@H](OC[C@H]2NC[C@@H](O)[C@@H]2O)[C@H](O)[C@@H](O)[C@@H]1O,inhibition,[1],< 50%
same,inhibition,[2],< 50%
same,inhibition,[18],< 50%
same,inhibition,[11],< 50%
same,inhibition,[4],< 50%
same,inhibition,[19],< 50%
same,inhibition,[12],< 50%
same,inhibition,[20],< 50%
same,inhibition,[13],< 50%
same,inhibition,[21],< 50%
same,inhibition,[8],< 50%
C[C@H]1N[C@@H](CO)[C@@H](O)[C@H]1O,inhibition,[1],< 50%
same,inhibition,[2],< 50%
same,inhibition,[18],< 50%
same,inhibition,[11],< 50%
same,IC50,[10],35 µM
same,inhibition,[19],< 50%
same,inhibition,[12],< 50%
same,inhibition,[20],< 50%
same,inhibition,[13],< 50%
same,inhibition,[21],< 50%
same,inhibition,[8],< 50%
